Compound activity: PubChem, several laboratories
This is a sample that favours compounds with a hit; in the whole collection about 2.9% have one here.
CendR NRP1 mod: NRP-1/CendR interaction modulation. O14786. FAM-RPARPAR peptide binding to NRP-1, fluorescence polarization. inhibition, % at 25 µM. 0.85% of 360,000 active;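 active means inhibition or corrected inhibition above about 18%, plus a signal ratio from 0.5 to 1.5, limit read from the data, passing the limit was not always enough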
ADAM17 inh: ADAM17 inhibition, QFRET primary screen | 0.83% of 370,000 active | inhibition, % at 6.95 µM | AID 720648 | P78536 | recombinant ADAM17, EDANS/DABCYL FRET peptide cleavage;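 active means inhibition above the mean of compounds lying between control limits plus 3 SD, set per campaign, cut at about 8.5% in these data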
Target sequence (P78536 215-824 limits assumed): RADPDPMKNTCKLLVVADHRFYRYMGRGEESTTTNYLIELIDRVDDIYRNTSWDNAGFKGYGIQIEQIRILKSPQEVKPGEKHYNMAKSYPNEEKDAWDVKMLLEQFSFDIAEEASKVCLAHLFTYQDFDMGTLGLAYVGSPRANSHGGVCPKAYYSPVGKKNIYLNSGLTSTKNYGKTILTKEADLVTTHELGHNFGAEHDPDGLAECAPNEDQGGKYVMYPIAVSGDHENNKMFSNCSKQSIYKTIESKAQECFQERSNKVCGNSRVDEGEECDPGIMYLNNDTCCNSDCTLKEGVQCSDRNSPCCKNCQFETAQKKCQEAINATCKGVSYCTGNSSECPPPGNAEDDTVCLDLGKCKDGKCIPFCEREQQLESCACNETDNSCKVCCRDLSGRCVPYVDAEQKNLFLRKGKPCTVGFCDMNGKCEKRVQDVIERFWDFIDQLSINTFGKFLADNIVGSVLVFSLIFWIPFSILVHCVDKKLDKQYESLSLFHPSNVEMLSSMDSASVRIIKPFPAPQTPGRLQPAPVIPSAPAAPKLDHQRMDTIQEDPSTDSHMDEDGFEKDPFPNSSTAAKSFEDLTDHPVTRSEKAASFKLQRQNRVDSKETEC
CaV13 FRET inh: Disruptors of the CACNA1D IQ motif to Ca2+-dependent inactivation inhibitor domain association, primary screening, Förster resonance energy transfer in intact living …; AID 743397; 0.098% of 340,000 active; inhibition, % at 12.3 µM; HEK cells, CFP/YFP FRET ICDI-IQ, plate reader, 10 min; percent FRET-ratio fall versus neutral wells;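 active means mean replicate inhibition of at least 30% and at least 1% of replicates passing that level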
Arrestin-AP2 inh: human beta-arrestin and AP2 interaction inhibition | 0.31% of 340,000 active | AID 504490 | FITC-arrestin peptide / GST-AP2 beads, flow cytometry; AP2 beta2 appendage carries R879A mutation | inhibition, % at 10 µM;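 active means inhibition above a set limit, near 3 SD of compounds lacking own fluorescence, cut at about 54% in these data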
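System: GST-AP2 R879A glutathione beads. Medium: PBS with 0.05% Tween 20 and 0.1% BSA. Also added: FITC-arrestin peptide, 50 nM. Incubation: 12 min plus 1 h, RT. Measured by: high-throughput flow cytometry of beads, ex 488, em 535 nm. Evaluation: percent drop in bead-associated FITC signal.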
ADAM10 inh: ADAM10 inhibition, QFRET primary screen | 0.62% of 370,000 active | inhibition, % at 7 µM | recombinant ADAM10, EDANS/DABCYL FRET peptide cleavage, 3 h | O14672;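 active means inhibition above a per-campaign cutoff equal to the mean of compounds falling between control-based bounds plus 3 SD, cut at about 20% in these data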
FAS TE block: inhibitors of human fatty acid synthase thioesterase domain; inhibition, % at 15 µM; 0.67% of 360,000 active; recombinant FAS-TE, OMFH fluorogenic substrate, fluorescence endpoint;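 active means compounds whose normalised, plate-corrected inhibition of enzyme fluorescence in the single-dose primary screen is 50% or more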
FAS-TE conf: confirmation of human fatty acid synthase thioesterase inhibitors. shares compounds with FAS TE block. recombinant FAS-TE, OMFH fluorogenic substrate, fluorescence. inhibition, % at 15 µM. 45% of 2,300 active. AID 624325;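 active means compounds inhibiting the enzyme by at least 50% at 15 µM in any one of the replicates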
Hits are given with their value.

COc1ccc(OCC(=O)Nc2nccs2)cc1 was read as CendR NRP1 mod inactive, ADAM17 inh inactive, CaV13 FRET inh inactive, Arrestin-AP2 inh inactive, ADAM10 inh inactive and FAS TE block inactive.
`O=C(Nc1nc2ncccn2c1-c1ccc(C(F)(F)F)cc1)c1ccccc1` gave ADAM17 inh inactive and ADAM10 inh inactive.
Screening COc1ccc(/C=C(\NC(=O)c2ccc([N+](=O)[O-])cc2)C(=O)N2CCOCC2)cc1 returned CendR NRP1 mod inactive, ADAM17 inh inactive, CaV13 FRET inh inactive, Arrestin-AP2 inh inactive, ADAM10 inh inactive, FAS TE block 82 and FAS-TE conf 87.
For Cc1ccc([N+](=O)[O-])cc1NC(=O)CN(C(=O)c1ccc(Cl)cc1)C1CCCCC1 the results were CendR NRP1 mod inactive, ADAM17 inh inactive, CaV13 FRET inh inactive, Arrestin-AP2 inh inactive, ADAM10 inh inactive, FAS TE block 86 and FAS-TE conf 91.
For Cc1ccccc1-n1c(=O)/c(=C\c2ccco2)s/c1=C(/C#N)C(=O)Nc1ccccc1 the results were CendR NRP1 mod inactive, ADAM17 inh inactive, CaV13 FRET inh inactive, Arrestin-AP2 inh inactive, ADAM10 inh inactive, FAS TE block 62 and FAS-TE conf inactive.
Screening Cc1ccccc1CSCC(=O)NC(=O)NCc1ccco1 returned CendR NRP1 mod inactive, ADAM17 inh inactive, CaV13 FRET inh inactive, Arrestin-AP2 inh inactive, ADAM10 inh inactive and FAS TE block inactive.
For COc1ccc([N+](=O)[O-])cc1NC(=O)CC1SC(=Nc2cccc(C)c2C)N(/N=C/c2cccc(OC)c2OC)C1=O (centres undefined) the results were CendR NRP1 mod inactive, ADAM17 inh inactive, CaV13 FRET inh inactive, Arrestin-AP2 inh inactive, ADAM10 inh inactive, FAS TE block 87 and FAS-TE conf inactive.
For COc1ccc(C(NC(=O)C2CCN(Cc3ccc(Oc4ccccc4)cc3)CC2)c2ccccc2C)cn1 (centres undefined) the results were CendR NRP1 mod inactive, ADAM17 inh inactive, CaV13 FRET inh inactive, ADAM10 inh inactive and FAS TE block inactive.
Screening COCC(C)n1c(SCC(=O)Nc2cccnc2Cl)nc2ccccc2c1=O (centres undefined) returned CendR NRP1 mod inactive, ADAM17 inh inactive, CaV13 FRET inh inactive, ADAM10 inh inactive and FAS TE block inactive.
Screening C[C@@H]1[C@@H](c2ccccc2)c2cc3ccccc3nc2-c2nc3ccccc3cc2[C@@H]1C(=O)N1CCCC1 returned ADAM17 inh inactive and ADAM10 inh inactive.
For COC(=O)C1=C(C(=O)OC)[C@@H]2N(Cc3ccccc3)c3ccccc3[C@@]23C[C@@H](C(=O)OC)N(C(=O)c2cc(C)oc2C)C3=N1 the results were CendR NRP1 mod inactive, ADAM17 inh inactive, CaV13 FRET inh inactive, Arrestin-AP2 inh inactive, ADAM10 inh inactive, FAS TE block 59 and FAS-TE conf inactive.
`c1ccc2oc(-c3ccc(Nc4nc(N5CCOCC5)nc(N5CCOCC5)n4)cc3)nc2c1` gave CendR NRP1 mod inactive, ADAM17 inh inactive, CaV13 FRET inh inactive, Arrestin-AP2 inh inactive, ADAM10 inh inactive and FAS TE block inactive.
Screening O=[N+]([O-])c1c(Nc2ccccn2)cc(Cl)c2nonc12 returned CendR NRP1 mod inactive, ADAM17 inh inactive, CaV13 FRET inh inactive, Arrestin-AP2 inh inactive, ADAM10 inh inactive, FAS TE block 62 and FAS-TE conf inactive.
Screening O=C(CSc1nc2cc(Cl)ccc2c(=O)n1Cc1ccco1)Nc1ccc(S(=O)(=O)N2CCOCC2)cc1 returned CendR NRP1 mod inactive, ADAM17 inh inactive, CaV13 FRET inh inactive, Arrestin-AP2 inh inactive, ADAM10 inh inactive, FAS TE block 88 and FAS-TE conf inactive.
Screening CN(C(=O)c1cccc(NC(=O)Cc2ccc(NC(=O)C3CCN(S(=O)(=O)c4cccc([N+](=O)[O-])c4)CC3)cc2)c1)C1CCCCC1 returned CendR NRP1 mod inactive, ADAM17 inh inactive, CaV13 FRET inh inactive, Arrestin-AP2 inh inactive, ADAM10 inh inactive, FAS TE block 52 and FAS-TE conf inactive.
For Cc1ccc(N(C)c2nc(N)nc(N)c2N=O)cc1 the results were ADAM17 inh inactive, CaV13 FRET inh inactive and ADAM10 inh inactive.
